Screening results (PubChem)
The list is not random: actives were taken first. Their share in the collection is about 2.3%.
A1 inh: inhibitors of the anti-apoptotic protein A1, read as caspase activation; MEF A1-2A-BIM cells, Caspase-Glo 3/7 luminescence, 3 h; percent of clofoctol response, vehicle zero; caspase activation, % (concentration not given with the values); 0.066% of 330,000 active; AID 2462;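 active = over half of replicate activation scores above 10%, or exactly half above 10 with the replicate mean above 10; inconclusive = replicate mean below 10 yet half the replicates above 10; inactive = over half of replicates below 10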
KLF5 inhibitor: inhibitors of KLF5 expression; DLD-1 KLF5 promoter-luciferase reporter, luminescence; inhibition, % at 5 µM; 0.23% of 290,000 active; AID 1700;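 active = inhibition above a per-plate limit of that plate's mean compound inhibition plus 3 SD, cut at about 60% in these data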;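 also: 0% = DMSO wells and 100% = LY294002 at 200 µM; higher means less KLF5 promoter-driven luciferase light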
Beta apoptosis: blocks beta cell apoptosis | INS-1E cytokine-induced death, ATP luminescence, 48 h; percent of positive-control rescue, neutral wells zero | protection from apoptosis, % (test concentration not listed) | 0.8% of 300,000 active | AID 435005;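 active = Every replicate reaches about 75%, or at least half do and their mean reaches it too, limit read from the data; inconclusive = At least half of replicates reach the limit but their mean does not; inactive = Under half of replicates reach the limit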;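 also: 0% = cytokine-treated negative control wells and 100% = positive control rescue; higher means more ATP so stronger rescue from cytokine killing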
HIF activator: HIF pathway transcriptional activation; U2OS HRE-luciferase reporter, luminescence; normalized: DMSO 0%, desferrioxamine 100%; activation, % at 7.5 µM (by protocol); 0.32% of 300,000 active;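 active = mean activation of at least 10% of the iron chelator positive control signal, with at least half of replicates also reaching 10%; inconclusive = mean and replicate majority disagree about reaching 10%; inactive = mean and most replicates under 10%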
T cruzi inh: blocks replication of Trypanosoma cruzi | T. cruzi beta-gal in NIH3T3, luminescence, 90 h | 1.4% of 300,000 active | inhibition, % (concentration not given with the values);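 active = mean inhibition across valid replicates above about 55%, limit read from the data; inconclusive = mean below that limit but half or more replicates reach it; inactive = mean below it, under half of replicates reach it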;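 also: signal also drops with host cell toxicity which is not excluded here; 0% = plate median of DMSO wells and 100% = zero luminescence signal; higher percent means less beta-gal luminescence so fewer parasites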
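Assay system: NIH/3T3 fibroblasts plus reporter T. cruzi. Amount: NIH/3T3 cells, 5,000 per well. Buffer or medium: DMEM, 2% fetal bovine serum. Doses: compound pinned at 50 nL/well, DMSO. Schedule: ≥90 h infection period, 3 h prior cell attachment. Signal: luminescent β-galactosidase signal after 60 min lysis. Read-out: parasite load inhibition, %.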
* marks the source's active call; other numbers are inactive results; ? = inconclusive; nt = no result shown.

SMILES | A1 inh | KLF5 inhibitor | Beta apoptosis | HIF activator | T cruzi inh
C/C(=N\NC(=O)c1cc(C2CC2)nc2ccccc12)c1ccc(C)s1 | 0 | -20 | -3 | 0 | -8
COc1cc(C(=O)Oc2ccccc2/C=N/NC(=O)c2ccc(Cl)cc2)cc(OC)c1OC | -2 | -19 | nt | 71* | 67*
C/C(CC1CC2=C(CC1(C)C)C(C)(C)CCC2)=N\NC(N)=S (stereo unspecified) | 1 | 12 | nt | 0 | 56*
O=C(NCc1ccco1)c1ccc(N2CCCCC2)c([N+](=O)[O-])c1 | 1 | 8 | -1 | 0 | 27
O=C(OCC(=O)N1CCc2ccccc2C1)c1ccc(F)cc1Cl | 0 | nt | 0 | nt | nt
COc1cc(C(=O)Nc2nc(-c3ccc(F)cc3)cs2)ccc1OCC(=O)N1CCOCC1 | 0 | -16 | 29 | 0 | 60*
CC(C)N(Cc1ccccc1)C(=O)COC(=O)c1cnc(Cl)c(Cl)c1 | 1 | nt | 5 | nt | nt
C[C@H](CO)N1C[C@H](C)[C@@H](CN(C)C(=O)Nc2ccc(C(F)(F)F)cc2)Oc2c(NC(=O)CCC(F)(F)F)cccc2C1=O | -1 | nt | 6 | nt | nt
Cc1ccc(C=Nc2ccc(N(C)C)cc2)o1 | 0 | -49 | 44 | 0 | 61*
CCC(=O)NC(c1ccc(OC)cc1)c1cc(Cl)c2cccnc2c1O (stereo unspecified) | 1 | -5 | 96* | 23* | ?
CC(C)(C)c1csc(NNC(=O)c2ccc(Br)cc2)n1 | 0 | -43 | 18 | 11* | 42
O=C(N/N=C\c1ccc(CNS(=O)(=O)c2ccccc2)o1)C(=O)Nc1ccc(F)cc1 | -1 | -15 | -5 | 0 | -5
Nc1ccccc1Nc1cc(-c2ccccc2)nn1-c1cccc(Cl)c1 | 1 | -12 | 12 | 0 | 58*
CN(C)CCCN(C(=O)CCOc1ccccc1)c1nc2c(F)cccc2s1 | nt | -2 | nt | 0 | 59*
COc1ccc(NC(=O)c2ccc([N+](=O)[O-])s2)c([N+](=O)[O-])c1 | -1 | -1 | 3 | -1 | 64*
Cc1ccc(C(=O)Nc2cccc3[nH]c(C(F)(F)F)nc23)cc1 | -1 | -4 | 78* | -5 | 9
Cc1c(C(=O)O)sc2c1c(=O)n(Cc1ccccc1)c(=O)n2C | 0 | -10 | -3 | -1 | 3
Cc1cc(C)c(S(=O)(=O)N2CCCCC2CCNC(=O)C(=O)NCc2cccnc2)c(C)c1 (stereo unspecified) | 0 | nt | 6 | -8 | 10
Cc1ccc(Sc2ncccc2C(=O)N(C)Cc2cccs2)c(C)c1 | 1 | -23 | -1 | -1 | 4
O=C(CSc1nc(C2CC2)nc2ccccc12)N1c2ccccc2Sc2ccccc21 | 0 | 1 | nt | -1 | 59*
CC(Sc1nnc(-c2ccco2)n1C)C(=O)N1C(C)CCCC1C (stereo unspecified) | 1 | -11 | -3 | 0 | -8
COC1CCN(Cc2c(C(=O)N3CCN(C4CCCCC4)CC3)nc3ccccn23)CC1 | 1 | -29 | -6 | 0 | 59*
O=C(N/N=C\c1ccc(-c2ccc([N+](=O)[O-])cc2)o1)C1COc2ccccc2O1 (stereo unspecified) | 0 | -3 | -2 | 0 | 59*
CN(C)C(=O)CSc1nc2ccccc2n1Cc1ccccc1 | 0 | -4 | -4 | 367* | -6
O=C(Nc1ccc2c(c1)OCCO2)c1cccc2nc3ccccc3nc12 | 3 | -17 | 46 | 0 | 65*
SMILES | A1 inh | KLF5 inhibitor | Beta apoptosis | HIF activator | T cruzi inh
O=C(CN1C(=O)C(=O)N(CCC2=CCCCC2)C1=O)Nc1ccc(F)cc1F | 0 | nt | -4 | nt | nt
Cc1ccc(N(Cc2ccco2)C(=O)c2ccc(N3CCCCC3)c([N+](=O)[O-])c2)cc1 | -2 | -23 | 29 | 0 | 56*
Cc1ccc(C2=C(O)c3ccccc3C(=O)C2=O)cc1 | -1 | -15 | nt | 0 | -13
O=C1N/C(=N/N=C/c2ccccc2O)SC1Cc1ccc(F)cc1 (stereo unspecified) | 1 | -1 | 87* | 0 | 9
O=C1/C(=C/c2ccccn2)COc2ccccc21 | 0 | -29 | 0 | -1 | -9
COC(=O)c1c(NC(=O)Cc2ccc(OC)c(S(=O)(=O)N3CCOCC3)c2)sc(C)c1C | -1 | nt | 5 | 0 | 39
Cc1cc(N2CCN(C)CC2)ccc1NC(=O)c1ccc(-c2ccc(Cl)cc2)o1 | 0 | nt | 53 | -1 | 59*
CNC(=O)COc1coc(CN2CCN(c3ccc(F)cc3)CC2)cc1=O | 0 | -42 | nt | 4 | -39
CN1CCc2c(sc3nc(SCC(=O)N4CCCCC4)n(-c4ccccc4)c(=O)c23)C1 | 3 | -14 | -5 | 0 | 37
COc1ccc(C2CC(c3ccccc3)=NN2c2ccc(S(N)(=O)=O)cc2)cc1 (stereo unspecified) | 1 | -6 | 6 | 0 | 57*
c1cnc(N2CCN(c3nc4ccccc4n4cnnc34)CC2)nc1 | 1 | -12 | -11 | 0 | -14
COc1ccc(/C(N)=N/OC(=O)c2c(-c3ccccc3Cl)noc2C)cc1OC | 1 | -26 | 7 | 0 | 57*
O=C1N[C@@H](Cc2ccccc2)C(=O)N2[C@@H]1C[C@@]1(Br)c3ccccc3N(S(=O)(=O)c3ccccc3)[C@@H]21 | 0 | nt | -4 | 1 | -3
CC(C)Cc1nn2c(=O)cc(CSCC(=O)Nc3ccccc3F)nc2s1 | 1 | -15 | -1 | 0 | -14
O=C(CSc1nnnn1C1CC1)Nc1ccc(S(=O)(=O)N2CCOCC2)cc1 | 1 | nt | -6 | nt | nt
Cc1nc2ccccc2c(=O)n1/N=C/c1c(O)ccc2oc3c(c12)CCCC3 | 2 | -32 | 93* | 1 | 28
Cc1cc(C)n2nc(SCC(=O)NC(=O)c3ccccc3Cl)nc2n1 | 0 | nt | -3 | nt | nt
CN(CC(=O)Nc1cccc(F)c1)C(=O)c1cc(S(=O)(=O)N2CCN(c3ccccc3)CC2)ccc1Cl | 0 | nt | -17 | nt | nt
Cc1nc2ccccc2n2c(-c3ccccc3)c3c(=O)n(C)c(=O)n(C)c3c12 | 1 | -49 | 3 | 212* | 13
COc1cccc(/C=N/NC(=S)Nc2cccnc2)c1 | -1 | -7 | 1 | 2 | 2
CCC(=O)NC(c1cccs1)c1cc([N+](=O)[O-])c2cccnc2c1O (stereo unspecified) | 0 | 0 | 58 | 6 | -3
CC(C)(C)NC(=O)CN(Cc1ccc2c(c1)OCO2)C(=O)CNS(=O)(=O)c1ccc(F)cc1 | 0 | -1 | 1 | 19* | 1
CN(C)CCCN(C(=O)c1ccc(Br)s1)c1nc2cc3c(cc2s1)OCCO3 | -2 | nt | nt | 0 | ?
Cc1ccccc1-c1cc(C(=O)NCc2cccc(C(F)(F)F)c2)nn1CC1CC(c2cccc([N+](=O)[O-])c2)=NO1 (stereo unspecified) | 1 | nt | 13 | nt | nt
CCN1C(=O)[C@H]2[C@@H](c3ccc(-c4ccccc4)cc3)N[C@@](CC(C)C)(C(=O)OC)[C@H]2C1=O | 0 | nt | 10 | 0 | 9
